Measured values as given in ChEMBL document CHEMBL2177068, “Modeling cellular pharmacokinetics of 14- and 15-membered macrolides with physicochemical properties” (J Med Chem, 2011).

Tests used:
NCI-H292 [1] = assay: Cellular uptake in human NCI-H292 cells assessed as compound retention at 3 to 20 uM incubated for 3 hrs followed by drug washout measured after 3 hrs by LC-MS/MS analysis relative to initial drug accumulation; assay type: ADME, cell-based; conditions: nci-h292, 3 h
Procedure, shortened: (§1)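 Cells loaded 3 h with 3-20 μM macrolide, then incubated 3 h in drug-free medium. Intracellular drug measured by LC-MS/MS before and after washout. Retention given as percentage of initially accumulated compound remaining in cells after washout.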

[2] = Cellular uptake in human T lymphocytes assessed as compound retention at 3 to 20 uM incubated for 3 hrs followed by drug washout measured after 3 hrs by LC-MS/MS analysis relative to initial drug accumulation; assay type: ADME, cell-based; conditions: t-cell; procedure, shortened: as §1
[3] = Cellular uptake in human MDM assessed as compound retention at 3 to 20 uM incubated for 3 hrs followed by drug washout measured after 3 hrs by LC-MS/MS analysis relative to initial drug accumulation; assay type: ADME; procedure, shortened: as §1
[4] = Cellular uptake in normal human lung fibroblasts assessed as compound retention at 3 to 20 uM incubated for 3 hrs followed by drug washout measured after 3 hrs by LC-MS/MS analysis relative to initial drug accumulation; assay type: ADME; procedure, shortened: as §1
[5] = Cellular uptake in human BSMC assessed as compound retention at 3 to 20 uM incubated for 3 hrs followed by drug washout measured after 3 hrs by LC-MS/MS analysis relative to initial drug accumulation; assay type: ADME; procedure, shortened: as §1
[6] = Cellular uptake in human PMNC assessed as compound retention at 3 to 20 uM incubated for 3 hrs followed by drug washout measured after 3 hrs by LC-MS/MS analysis relative to initial drug accumulation; assay type: ADME; procedure, shortened: as §1
NCI-H292 [7] = assay: Cellular uptake in human […] cells at 3 to 20 uM after 3 hrs by LC-MS/MS analysis relative to azithromycin; assay type: ADME, cell-based; conditions: nci-h292, 3 h
Procedure, shortened: (§2)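 Cells (primary human BSMC, MDM, NHBE, PMN, T-lymphocytes, NHLF, or NCI-H292 lung carcinoma line) incubated 3 h with 3-20 μM macrolide; extracellular drug removed (PMNs washed through silicone oil, NCI-H292 washed with ice-cold PBS). Intracellular drug quantified by LC-MS/MS; accumulation expressed as % of azithromycin accumulation measured in the same experiment. Azithromycin reference run at 10 μM, normalized to total protein.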

[8] = Cellular uptake in human T lymphocytes at 3 to 20 uM after 3 hrs by LC-MS/MS analysis relative to azithromycin; assay type: ADME, cell-based; conditions: t-cell; procedure, shortened: as §2
[9] = Cellular uptake in human MDM at 3 to 20 uM after 3 hrs by LC-MS/MS analysis relative to azithromycin; assay type: ADME; procedure, shortened: as §2
[10] = Cellular uptake in normal human lung fibroblast at 3 to 20 uM after 3 hrs by LC-MS/MS analysis relative to azithromycin; assay type: ADME; procedure, shortened: as §2
[11] = Cellular uptake in human BSMC at 3 to 20 uM after 3 hrs by LC-MS/MS analysis relative to azithromycin; assay type: ADME; procedure, shortened: as §2
[12] = Cellular uptake in human NHBE at 3 to 20 uM after 3 hrs by LC-MS/MS analysis relative to azithromycin; assay type: ADME; procedure, shortened: as §2
[13] = Cellular uptake in human PMNC at 3 to 20 uM after 3 hrs by LC-MS/MS analysis relative to azithromycin; assay type: ADME; procedure, shortened: as §2
[14] = Cellular uptake in human NHBE assessed as compound retention at 3 to 20 uM incubated for 3 hrs followed by drug washout measured after 3 hrs by LC-MS/MS analysis relative to initial drug accumulation; assay type: ADME; procedure, shortened: as §1

| SMILES | Drug uptake (NCI-H292 [1]) [%] | Drug uptake [2] [%] | Drug uptake [3] [%] | Drug uptake [4] [%] | Drug uptake [5] [%] | Drug uptake [6] [%] | Drug uptake (NCI-H292 [7]) [%] | Drug uptake [8] [%] | Drug uptake [9] [%] | Drug uptake [10] [%] | Drug uptake [11] [%] | Drug uptake [12] [%] | Drug uptake [13] [%] | Drug uptake [14] [%] |
| --- | --- | --- | --- | --- | --- | --- | --- | --- | --- | --- | --- | --- | --- | --- |
| CC[C@H]1OC(=O)[C@H](C)[C@@H](O)[C@H](C)[C@@H](O[C@@H]2O[C@H](C)C[C@H](N(C)C)[C@H]2O)[C@](C)(O)C[C@@H](C)CN(C)[C@H](C)[C@@H](O)[C@]1(C)O [DESCLADINOSYL AZITHROMYCIN] | 77 | 46 | 81 | 70 | 63 | 68 | 56 | 52 | 79 | 52 | 75 | 52 | 42 | 74 |
| CC[C@H]1OC(=O)[C@H](C)[C@@H](O[C@H]2C[C@@](C)(OC)[C@@H](O)[C@H](C)O2)[C@H](C)[C@@H](O[C@@H]2O[C@H](C)C[C@H](N(C)C)[C@H]2O)[C@](C)(OC)C[C@@H](C)C(=O)[C@H](C)[C@@H](O)[C@]1(C)O [CLARITHROMYCIN] | 1 | 2 | 4 | 1 | 1 | 2 | 35 | 16 | 66 | 127 | 36 | 25 | 36 | 0 |
| CC[C@H]1OC(=O)[C@H](C)[C@@H](O[C@H]2C[C@@](C)(OC)[C@@H](O)[C@H](C)O2)[C@H](C)[C@@H](O[C@@H]2O[C@H](C)C[C@H](N(C)C)[C@H]2O)[C@](C)(OC)C[C@@H](C)C(=O)N[C@H](C)[C@@H](O)[C@]1(C)O | 23 | 2 | 8 | 35 | 0 | 37 | 10 | 5 | 11 | 9 | 5 | 11 | 13 | 16 |
| CCCCCCCC(=O)NCCCN(C)[C@H]1C[C@@H](C)O[C@@H](O[C@@H]2[C@@H](C)[C@H](O[C@H]3C[C@@](C)(OC)[C@@H](O)[C@H](C)O3)[C@@H](C)C(=O)O[C@H](CC)[C@@](C)(O)[C@H](O)[C@@H](C)N(C)C[C@H](C)C[C@@]2(C)O)[C@@H]1O | 51 | 19 | 100 | 78 | 47 | 85 | 457 | 460 | 1235 | 1699 | 598 | 422 | 663 | 57 |

More lines, now with the values ahead:

| Drug uptake (NCI-H292 [1]) [%] | Drug uptake [2] [%] | Drug uptake [3] [%] | Drug uptake [4] [%] | Drug uptake [5] [%] | Drug uptake [6] [%] | Drug uptake (NCI-H292 [7]) [%] | Drug uptake [8] [%] | Drug uptake [9] [%] | Drug uptake [10] [%] | Drug uptake [11] [%] | Drug uptake [12] [%] | Drug uptake [13] [%] | Drug uptake [14] [%] | SMILES |
| --- | --- | --- | --- | --- | --- | --- | --- | --- | --- | --- | --- | --- | --- | --- |
| 77 | 38 | 93 | 80 | 54 | 79 | 100 | 100 | 100 | 100 | 100 | 100 | 100 | 63 | CC[C@H]1OC(=O)[C@H](C)[C@@H](O[C@H]2C[C@@](C)(OC)[C@@H](O)[C@H](C)O2)[C@H](C)[C@@H](O[C@@H]2O[C@H](C)C[C@H](N(C)C)[C@H]2O)[C@](C)(O)C[C@@H](C)CN(C)[C@H](C)[C@@H](O)[C@]1(C)O [AZITHROMYCIN] |
| 69 | 30 | 83 | 84 | 57 | 77 | 207 | 127 | 120 | 122 | 111 | 135 | 146 | 71 | CCCCCCCC(=O)NCCCN1C[C@H](C)C[C@@](C)(O)[C@H](O[C@@H]2O[C@H](C)C[C@H](N(C)C)[C@H]2O)[C@@H](C)[C@H](O[C@H]2C[C@@](C)(OC)[C@@H](O)[C@H](C)O2)[C@@H](C)C(=O)O[C@H](CC)[C@@](C)(O)[C@H](O)[C@H]1C |
| 0 | 1 | 3 | 0 | 0 | 0 | 13 | 5 | 28 | 54 | 9 | 8 | 17 | 0 | CC[C@H]1OC(=O)[C@H](C)[C@@H](O)[C@H](C)[C@@H](O)[C@](C)(O)C[C@@H](C)CN(C)[C@H](C)[C@@H](O)[C@]1(C)O [AZITHROMYCIN AGLYCONE] |
| 48 | 6 | 56 | 63 | 27 | 74 | 121 | 41 | 148 | 256 | 83 | 101 | 118 | 33 | CC[C@H]1OC(=O)[C@H](C)[C@@H](O[C@H]2C[C@@](C)(OC)[C@@H](OC(=O)CN(CC)CC)[C@H](C)O2)[C@H](C)[C@@H](O[C@@H]2O[C@H](C)C[C@H](N(C)C)[C@H]2O)[C@](C)(OC)C[C@@H](C)C(=O)N[C@H](C)[C@@H](O)[C@]1(C)O |
